Reference: ChEMBL document CHEMBL3739264, “Synthesis and bio-evaluation of novel quinolino-stilbene derivatives as potential anticancer agents” (Bioorg Med Chem, 2015)
The source made the active and inactive calls. The calls are words filed in the database; no cut-off is given here.

Columns and labels:
HeLa [1] = assay: Induction of apoptosis in human HeLa cells assessed as membrane blebbing at 6 uM after 48 hrs by time lapse microscopy analysis; assay type: functional, cell-based
How it was run: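 Treated HeLa cells were followed by time-lapse microscopy, with images taken at set time points.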

[2] = Cell cycle arrest in human MCF10A cells assessed as accumulation at S phase at 6 uM after 24 hrs by flow cytometry analysis relative to control; assay type: functional, cell-based; details: MCF-10A
How it was run: (§1)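 About 1 × 10^6 cells per plate seeded overnight, then treated with compound and harvested at set times. Cells fixed in 75% ethanol at -20°C for 12-24 h and stained 1 h with 100 µg/ml PI, 100 µg/ml RNase A and 0.3% NP-40 in PBS. DNA content measured by flow cytometry; phase fractions compared with sham-treated cells.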

HeLa [3] = assay: Cell cycle arrest in human HeLa cells assessed as accumulation at G0-G1 phase at 6 uM after 48 hrs by flow cytometry analysis relative to control; assay type: functional; how it was run: as §1
HeLa [4] = assay: Cell cycle arrest in human HeLa cells assessed as accumulation at S phase at 6 uM after 72 hrs by flow cytometry analysis relative to control; assay type: functional; how it was run: as §1
HeLa [5] = assay: Cell cycle arrest in human HeLa cells assessed as accumulation at G2/M phase at 6 uM after 72 hrs by flow cytometry analysis relative to control; assay type: functional; how it was run: as §1
MDA-MB-231 = assay: Cell cycle arrest in human MDA-MB-231 cells assessed as accumulation at G2/M phase at 6 uM after 48 hrs by flow cytometry analysis relative to control; assay type: functional; how it was run: as §1
HeLa [6] = assay: Induction of apoptosis in human HeLa cells assessed as increase of PARP cleavage at 6 uM after 48 hrs by Western blot analysis; assay type: functional, cell-based
How it was run: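 HeLa cells were sham-treated or given 6 µM and collected at set times. Lysed on ice in Tris pH 7.4/NaCl/EDTA/1% Triton X-100 with PMSF and protease inhibitors. 30-40 µg protein run on 8 or 10% gels, blotted to PVDF, probed overnight at 4°C and detected by ECL. Band levels normalized to GAPDH.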

SMILES: FC(F)(F)c1cccc(/C=C\c2cc3ccccc3nc2Cl)c1
- Activity (HeLa [1]): Active
- Activity [2]: 34.3%
- Activity (HeLa [3]): 20.8%
- Activity (HeLa [4]): 17.7%
- Activity (HeLa [5]): 12.1%
- Activity (MDA-MB-231): 18.6%
- Activity (HeLa [6]): Active
